An excerpt weighted towards active compounds, which were near 1.4% of everything screened.
Cardio protect = cardioprotection against H2O2-induced cell death, primary screen, uHTS, H9c2 cells, ATPLite luminescence. H9c2 cardiomyocytes, H2O2 injury protection, 2 h. protection from H2O2 cell death, % at 20 µM. 360,000 tested, 0.63% active. AID 588492, 2011;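 active = compounds giving at least 50% protection of heart cells from peroxide-induced death in the single-dose screen, raw or plate-pattern-corrected value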
DAGLB inhibitor = DAGLB lipase inhibitors, primary screen, biochemical, fluorescence, HTS | Diacylglycerol lipase-beta (Homo sapiens), Q8NCG7 | HEK293T DAGLB membrane lysate, EnzChek fluorogenic substrate | inhibition, % at 5.17 µM | 340,000 tested, 0.059% active | AID 504411, 2011; in the data active = inhibition above about 34%
Target sequence (Q8NCG7 whole entry, looked up): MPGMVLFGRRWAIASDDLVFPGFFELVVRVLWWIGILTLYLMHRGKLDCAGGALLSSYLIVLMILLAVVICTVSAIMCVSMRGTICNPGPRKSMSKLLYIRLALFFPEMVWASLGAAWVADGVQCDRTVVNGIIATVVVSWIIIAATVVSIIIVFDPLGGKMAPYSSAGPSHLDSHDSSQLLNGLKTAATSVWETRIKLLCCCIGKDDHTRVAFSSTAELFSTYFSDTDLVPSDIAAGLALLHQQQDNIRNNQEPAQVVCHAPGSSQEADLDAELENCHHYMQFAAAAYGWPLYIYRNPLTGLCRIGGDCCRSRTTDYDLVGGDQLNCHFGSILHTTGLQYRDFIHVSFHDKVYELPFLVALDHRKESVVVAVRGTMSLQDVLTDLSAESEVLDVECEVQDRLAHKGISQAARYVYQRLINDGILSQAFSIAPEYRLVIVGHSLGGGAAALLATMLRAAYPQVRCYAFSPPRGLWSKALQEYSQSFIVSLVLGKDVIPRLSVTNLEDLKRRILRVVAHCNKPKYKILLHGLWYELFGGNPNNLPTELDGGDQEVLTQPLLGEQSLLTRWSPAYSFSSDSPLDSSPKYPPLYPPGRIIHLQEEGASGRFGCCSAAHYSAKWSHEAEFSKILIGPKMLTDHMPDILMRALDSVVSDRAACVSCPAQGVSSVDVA
DDE Tn6 FP inh = inhibitors of Tn6 peptide binding to fibrin DD(E), primary screen, biochemical, fluorescence polarization, human fibrin, Tn6 probe; 370,000 tested, 0.21% active; AID 720509, 2013; Fibrinogen beta chain (Homo sapiens), P02675; Fibrin DD(E) TRITC-Tn6 fluorescence polarization displacement; inhibition, % at 8.3 µM;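 active = inhibition above a per-campaign cutoff: mean of compounds within control limits plus 3 SD, cut at about 15% in these data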
DDE Tn7 FP inh = inhibitors of Tn7 peptide binding to fibrin DD(E), primary screen, biochemical, fluorescence polarization, human fibrin, Tn7 probe | Fibrinogen beta chain (Homo sapiens), P02675 | FP displacement of FITC-Tn7 peptide from fibrin DD(E); 0% = median of compound wells per plate | inhibition, % at 8.3 µM | 370,000 tested, 0.13% active | AID 720508, 2013;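 active = inhibition above the mean of compounds falling within the control limits plus 3 SD of them, cut at about 14% in these data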
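Assay system: Human fibrin DD(E) protein | Medium: Tris buffer with calcium and detergent, pH 7.8 | Reagent: 0.1 µM fluorescent Tn7 | Compound dosing: Single point at 8.3 µM | Times: 10 min preincubation, 3 h with tracer, room temperature | Detection: Fluorescence polarization of the labelled Tn7 tracer | Controls: Aha-Tn7 high control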
MT1-MMP act inh = blockers of MT1-MMP proenzyme processing, primary screen, HT1080 RFP-PRO-GFP cells, GFP/RFP fluorescence; Matrix metalloproteinase-14 (Homo sapiens), P50281; GFP/RFP ratio fluorescence, overnight; percent of plate control window, DMSO zero; GFP/RFP ratio change, % at 20 µM; 360,000 tested, 0.061% active;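 active = GFP/RFP ratio change of at least 30% with cell ATP level not reduced by more than half and red fluorescence within 50% of control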
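Assay system: RFP-PRO-GFP reporter HT1080 cells; read-out basis: GFP/RFP fluorescence ratio; benchmarks: DMSO wells and RFP-L50D-GFP cells; doses: 20 µM single dose, 1% DMSO; schedule: overnight cell settling, then overnight compound exposure, 37 °C, 5% CO2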
TAG inh = inhibitors of triacylglycerol accumulation, primary screen, cell-based, uHTS, fluorescence, H9c2 | H9c2 cells, Nile Red lipid (TAG) fluorescence; cells loaded with 200 µM oleic acid | inhibition, % at 12.5 µM | 230,000 tested, 0.66% active;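 active = pattern-corrected inhibition of lipid staining of at least 50% with the nuclear-stain viability signal not falling by more than 50%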
Of the large screens only hits and unclear results are named; the others gave an inactive call.

COc1ccc(C2CCCCCN2C(=O)C2CCN(S(=O)(=O)c3cccc(C(C)=O)c3)CC2)cc1 (centres undefined)	Cardio protect 82.6
CCCCCOc1ccc(Br)cc1/C(C)=N/NC1=NCCN1	TAG inh 68.8
O=C1[C@H]2[C@@H](c3ccc(C(F)(F)F)cc3)N[C@]3(CCCN(Cc4ccc(F)cc4)C3=O)[C@H]2C(=O)N1Cc1ccccc1	Cardio protect 66.7
O=C(Cn1[nH]c(=O)c2ccccc2c1=O)NNC(=O)c1ccccc1	Cardio protect 62
O=C(CSc1ccc(-c2cccnc2)nn1)N1CCCc2ccccc21	none (no result: Cardio protect, DAGLB inhibitor, MT1-MMP act inh, TAG inh)
CC(=O)Nc1ccc(SC[C@H](Cc2ccccc2)N2CCN(CC(C)C)CCC2=O)cc1	none
Cc1[nH]n(-c2ccccc2)c(=O)c1C=Nc1cccc(F)c1	none
O=C(c1cnn2c1NC(c1ccc(Br)cc1)CC2C(F)(F)F)N1CCN2CCCC2C1 (centres undefined)	none (no result: TAG inh)
Cc1ccc(-c2csc3nc4c5ccccc5c(NCCCN(C)C)nn4c(=O)c23)cc1	TAG inh 59
CCCCC(=O)OCC(=O)C1(O)Cc2c(O)c3c(c(O)c2C(OC2CC(NC(=O)C(F)(F)F)C(O)C(C)O2)C1)C(=O)c1c(OC)cccc1C3=O (centres undefined)	DDE Tn6 FP inh 43
Cc1cccc(/N=C/c2c(C)[nH]n(-c3ccccc3)c2=O)n1	none
O=C(c1cc(=O)[nH]c2ccccc12)N1CCN(S(=O)(=O)c2ccc(Cl)cc2)CC1	Cardio protect 88
C#CCCCN([C@@H](CC(C)C)C(=O)OC)S(=O)(=O)c1ccccc1Br	none (no result: Cardio protect, DAGLB inhibitor, MT1-MMP act inh, TAG inh)
O=C(c1n[nH]c2ccccc12)N1CCN(S(=O)(=O)c2ccccc2)CC1	none
COc1ccc(-c2cc(C(=O)NNC(=O)c3csc(N4CCOCC4)n3)c3ccccc3n2)cc1OC	none
COc1cc2c(cc1OC)C(c1ccc3c(c1)OCO3)C1=C(CC(C)(C)CC1=O)N2 (centres undefined)	Cardio protect 72.3
C=CCn1c(SCC(=O)c2ccc(O)c(O)c2)nnc1-c1cccc(Cl)c1	Cardio protect 54.6
COc1ccc(CNS(=O)(=O)/C=C/c2cc(C)ccc2CNC(=O)OC(C)(C)C)cc1	none (no result: Cardio protect, DAGLB inhibitor, MT1-MMP act inh, TAG inh)
Cc1ccc(OCC(=O)Nc2nc(-c3ccccn3)cs2)c(C)c1	Cardio protect 53.0
O=C(NCc1ccccc1)C1(C(=O)C2CC2)CC(c2ccccc2C(F)(F)F)=NO1 (centres undefined)	none (no result: Cardio protect, DAGLB inhibitor, MT1-MMP act inh, TAG inh)
COc1cccc2c1C(=O)c1c(O)c3c(c(O)c1C2=O)C[C@](O)(C(C)=O)C[C@H]3O[C@@H]1C[C@@H](N)[C@@H](O)[C@@H](C)O1	DDE Tn6 FP inh active, DDE Tn7 FP inh 25
O=C(c1cc(=O)[nH]c2ccccc12)N1CCN(S(=O)(=O)c2ccc3ccccc3c2)CC1	Cardio protect 103
COc1cccc2c1C(=O)c1c(O)c3c(c(O)c1C2=O)CC(O)(C(C)=O)CC3OC1CC(O)C(O)C(C)O1 (centres undefined)	DDE Tn6 FP inh active, DDE Tn7 FP inh 26
CC(C)n1nnnc1C1(C)Cn2nccc2C(=O)N1Cc1cccc(C(F)(F)F)c1 (centres undefined)	none (no result: Cardio protect, DAGLB inhibitor, MT1-MMP act inh, TAG inh)
O=C(Nc1nc(-c2ccccn2)cs1)c1ccc(-c2ccccc2F)o1	Cardio protect 58.1
CC(=O)N1CCCN(S(=O)(=O)c2ccc3c(c2)n(C)c(=O)c(=O)n3C)CC1	none (no result: Cardio protect, DAGLB inhibitor, MT1-MMP act inh, TAG inh)
O=c1nc(N/N=C/c2ccccn2)cn[nH]1	Cardio protect 55 (no result: TAG inh)
O=C(COc1ccccc1Cl)NNC(=O)Cn1[nH]c(=O)c2ccccc2c1=O	Cardio protect 92
C=CCc1cccc(/C=N/NC(=O)c2ccccc2Br)c1O	Cardio protect 51
O=C(Nc1c(-c2ccc(F)cc2)nc2ncccn12)c1ccccc1	none (no result: Cardio protect, DAGLB inhibitor, MT1-MMP act inh, TAG inh)
CCN(CC)C(=O)CC[C@@H]1CC[C@]2(CCCN(C(=O)C3CCCCC3)C2)O1	none (no result: Cardio protect, DAGLB inhibitor, MT1-MMP act inh, TAG inh)
COc1ccc2[nH]cc(C(=O)CCl)c2c1	TAG inh 72.4
